Measurements reported in ChEMBL document CHEMBL4428065, “Fulvestrant-3 Boronic Acid (ZB716): An Orally Bioavailable Selective Estrogen Receptor Downregulator (SERD)” (J Med Chem, 2016).
Activity calls are given as the source filed them. The calls are words filed in the database; no cut-off is given here.

Experiments:
[1] = tested on: T47D; assay: Antiproliferative activity against human T47D cells after 5 days by coulter counter analysis; type: functional, cell-based; settings: 120 h
In short: (§1)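 Cells plated at 50000/well in 5% FBS phenol red-free DMEM; treated with six concentrations from 10−10 to 10−5 M for 5 days, DMSO vehicle controls. Viable cells counted by Coulter counter; survival ratio = treated/vehicle viable cells (control 100%). IC50 derived from dose–response curves. Cultures at 37 °C, 5% CO2.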

[2] = tested on: T47D; assay: Antiproliferative activity against human tamoxifen-resistant T47D cells over-expressing PKC-alpha after 5 days by coulter counter analysis; type: functional, cell-based; settings: 120 h; in short: as §1
[3] = Cmax in C57BL/6 mouse at 8.3 mg/kg, sc by HPLC-MS/MS analysis; type: ADME, organism-based; parameters: dose 8.3 mg/kg, route subcutaneous; settings: in vivo
[4] = molecular target: T1, Estrogen receptor (Homo sapiens) (UniProt P03372); assay: (§2) Downregulation of ER-alpha expression in human T47D cells measured after 5 days by Western blot analysis; type: cell-based
T1 sequence (whole entry): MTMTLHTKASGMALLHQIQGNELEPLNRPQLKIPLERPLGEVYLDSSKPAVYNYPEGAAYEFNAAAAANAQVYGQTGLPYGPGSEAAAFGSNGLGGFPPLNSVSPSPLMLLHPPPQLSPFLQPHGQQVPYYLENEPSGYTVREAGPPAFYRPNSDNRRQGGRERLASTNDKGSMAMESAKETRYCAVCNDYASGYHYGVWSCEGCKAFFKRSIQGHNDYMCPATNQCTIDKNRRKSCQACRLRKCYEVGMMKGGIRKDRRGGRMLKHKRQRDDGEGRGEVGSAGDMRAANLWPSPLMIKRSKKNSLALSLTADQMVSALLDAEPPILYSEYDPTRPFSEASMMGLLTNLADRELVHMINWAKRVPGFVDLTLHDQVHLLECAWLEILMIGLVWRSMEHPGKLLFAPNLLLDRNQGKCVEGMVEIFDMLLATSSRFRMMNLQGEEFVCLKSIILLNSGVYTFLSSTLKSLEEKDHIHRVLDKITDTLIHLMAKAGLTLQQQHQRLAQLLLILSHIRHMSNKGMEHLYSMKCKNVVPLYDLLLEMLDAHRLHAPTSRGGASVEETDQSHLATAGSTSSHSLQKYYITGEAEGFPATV

[5] = Half life in C57BL/6 mouse at 8.3 mg/kg, sc by HPLC-MS/MS analysis; type: ADME, organism-based; settings: in vivo
[6] = molecular target: T1, Estrogen receptor (Homo sapiens); assay: Antiestrogenic activity at estrogen receptor in human T47D-KBluc cells assessed as inhibition of estradiol activity by luciferase reporter gene assay relative to estradiol control; type: cell-based
In short: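 T47D-kb-Luc cells stably carry an ERE-driven firefly luciferase. Antagonism was read as inhibition of the signal induced by 0.01 nM estradiol, testing 0.1, 1 and 10 nM. Luminescence was normalized to the estradiol control, run in quadruplicate in at least three separate experiments, and given as mean ± SD.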

[7] = molecular target: T1, Estrogen receptor (Homo sapiens); assay: (§3) Downregulation of ER-alpha expression in human tamoxifen-resistant T47D cells over-expressing PKC-alpha measured after 5 days by Western blot analysis; type: cell-based
[8] = tested on: MCF7; assay: Antiproliferative activity against human tamoxifen-resistant MCF7 cells after 5 days by coulter counter analysis; type: functional, cell-based; settings: MCF7, 120 h
In short: (§4)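 Cells were plated at 50000/well in 5% FBS phenol red-free DMEM. The tamoxifen-resistant line came from prolonged 4-hydroxytamoxifen exposure of MCF-7. Cells were treated 5 days at six concentrations from 10−10 to 10−5 M, with DMSO vehicle. Viable cells were counted by Coulter counter, survival expressed relative to vehicle, and IC50 taken from dose-response curves.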

[9] = AUC in C57BL/6 mouse at 8.3 mg/kg, sc by HPLC-MS/MS analysis; type: ADME, organism-based; settings: in vivo
[10] = tested on: MCF7; assay: Antiproliferative activity against human MCF7 cells after 5 days by coulter counter analysis; type: functional, cell-based; settings: MCF7, 120 h; in short: as §4
[11] = AUC in C57BL/6 mouse at 8.3 mg/kg administered through oral gavage by HPLC-MS/MS analysis; type: ADME, organism-based; settings: in vivo
In short: (§5)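 Female C57BL/6 mice, n = 5, given a single 8.3 mg/kg oral gavage in PBS/ethanol. Orbital sinus blood was drawn into EDTA at 1, 3, 6, 24 and 48 h, with each group sampled once. Analysis by UPLC-MS/MS on a C18 column with a water/acetonitrile 0.05% formic acid gradient.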

[12] = molecular target: T2, Estrogen receptor (Homo sapiens, UniProt P03372); assay: Displacement of fluoromone ligand from recombinant ER-alpha (unknown origin) by LanthaScreen TR-FRET assay
T2 sequence (P03372 whole entry): T1 sequence (whole entry)
In short: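 Competitive TR-FRET binding with recombinant ERα, in which test compound displaces a fluormone tracer. Six to ten concentrations spanning the IC50 were tested in quadruplicate, and IC50 was taken from the competition curves.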

[13] = molecular target: T1, Estrogen receptor (Homo sapiens); assay: Antagonistic activity at estrogen receptor in human MCF7 cells assessed as suppression of PDZK1 expression 10^-8 to 10^-7 M measured after 48 hrs by real-time PCR analysis; type: cell-based
In short: (§6)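 MCF-7 cells were seeded in DMEM with 5% FBS, then switched to phenol red-free DMEM with 5% charcoal-stripped FBS for 48 h. They were treated 48 h with vehicle, E2, or test compound + E2. Expression was measured by real-time PCR, with fold change calculated by 2^−ΔΔCt normalized to five reference genes (18S rRNA, HPRT1, RPL13A, GAPDH, ACTB).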

[14] = molecular target: T1, Estrogen receptor (Homo sapiens); assay: Antagonistic activity at estrogen receptor in human MCF7 cells assessed as suppression of TFF1 expression 10^-8 to 10^-7 M measured after 48 hrs by real-time PCR analysis; type: cell-based; in short: as §6
[15] = molecular target: T2, Estrogen receptor; assay: as §2; type: cell-based
[16] = Cmax in C57BL/6 mouse at 8.3 mg/kg administered through oral gavage by HPLC-MS/MS analysis; type: ADME, organism-based; parameters: dose 8.3 mg/kg, route oral; settings: in vivo; in short: as §5
[17] = Half life in C57BL/6 mouse at 8.3 mg/kg administered through oral gavage by HPLC-MS/MS analysis; type: ADME, organism-based; settings: in vivo; in short: as §5
[18] = molecular target: T1, Estrogen receptor (Homo sapiens); assay: Antagonistic activity at estrogen receptor in human MCF7 cells assessed as suppression of EGR3 expression at 10^-8 to 10^-7 M measured after 48 hrs by real-time PCR analysis; type: cell-based; in short: as §6
[19] = molecular target: T2, Estrogen receptor; assay: as §3; type: cell-based
[20] = molecular target: T1, Estrogen receptor (Homo sapiens); assay: Antagonistic activity at estrogen receptor in human MCF7 cells assessed as suppression of WISP1 expression 10^-8 to 10^-7 M measured after 48 hrs by real-time PCR analysis; type: cell-based; in short: as §6
[21] = molecular target: T1, Estrogen receptor (Homo sapiens); assay: Antagonistic activity at estrogen receptor in human MCF7 cells assessed as suppression of PGR expression 10^-8 to 10^-7 M measured after 48 hrs by real-time PCR analysis; type: cell-based; in short: as §6

Structure (SMILES)	IC50 [1] [nM]	IC50 [2] [nM]	inhibition [4]	inhibition [6]	inhibition [7]	IC50 [8] [nM]	IC50 [10] [nM]	further results
CC/C(=C(\c1ccc(O)cc1)c1ccc(OCCN(C)C)cc1)c1ccccc1 [AFIMOXIFENE]	24	540	–	–	–	–	–	–
C[C@]12CC[C@@H]3c4ccc(O)cc4C[C@@H](CCCCCCCCC[S+]([O-])CCCC(F)(F)C(F)(F)F)[C@H]3[C@@H]1CC[C@@H]2O (stereo not given in full) [FULVESTRANT]	1.2	42	Dose-dependent effect	Dose-dependent effect	Dose-dependent effect	44	1.5	Cmax [3]: 15.2 ng/mL; half-life [5]: 840 min; AUC [9]: 158 ng·h/mL
C[C@]12CC[C@@H]3c4ccc(B(O)O)cc4C[C@@H](CCCCCCCCC[S+]([O-])CCCC(F)(F)C(F)(F)F)[C@H]3[C@@H]1CC[C@@H]2O (stereo not given in full) [ZB-716]	6.1	37	Dose-dependent effect	Dose-dependent effect	Dose-dependent effect	69	3.2	AUC [11]: 2547.1 ng·h/mL; IC50 [12]: 4.1 nM; inhibition [13]: Active; inhibition [14]: Active; IC50 [15]: 7.8 nM; Cmax [16]: 169.8 ng/mL; t1/2 [17]: 23.5 h; inhibition [18]: Active; IC50 [19]: 12.7 nM; inhibition [20]: Active; inhibition [21]: Active
